Results as given in ChEMBL document CHEMBL4665711, “Synthesis of (Z)-3-(arylamino)-1-(3-phenylimidazo[1,5-a]pyridin-1-yl)prop-2-en-1-ones as potential cytotoxic agents” (Bioorg Med Chem Lett, 2020).
Active and inactive are the calls of the source. No cut-off for these calls is given here.

Columns and labels:
[1] = test system: HCT-116; experiment: Induction of cell cycle arrest in human HCT-116 cells assessed as G2/M phase at 0.5 uM incubated for 48 hrs by propidium iodide based flow cytometry analysis (reference value: 15.3 %); assay type: functional
[2] = test system: HCT-116; experiment: Induction of apoptosis in human HCT-116 cells assessed as late apoptotic cells at 0.5 uM incubated for 48 hrs by annexin-V and propidium iodide staining based flow cytometry analysis (reference value: 1.48 %); assay type: functional
[3] = test system: HCT-116; experiment: Induction of cell cycle arrest in human HCT-116 cells assessed as G0/G1 phase at 0.5 uM incubated for 48 hrs by propidium iodide based flow cytometry analysis (reference value: 28.2 %); assay type: functional
[4] = test system: BT-474; experiment: Cytotoxicity against human BT-474 cells assessed as reduction in cell viability incubated for 48 hrs by MTT assay; assay type: functional, cell-based; conditions: BT-474, 48 h
Method in brief: (§1)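 Cancer cell lines were exposed to drug for 48 h, and the 50% inhibitory concentration was determined. Values are averages of three individual experiments. A549, HCT-116, BT-474 and MDA-MB-231 are human lines; B16F10 is a murine melanoma line.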

[5] = test system: HCT-116; experiment: Induction of mitochondrial membrane potential loss in human HCT-116 cells assessed as cells with depolarized mitochondria by measuring increase in J-monomer green fluorescence intensity at 2.5 uM incubated for 48 hrs by JC1 staining based flow cytometry analysis (reference value: 12.53 %); assay type: functional
[6] = test system: HCT-116; experiment: Induction of cell cycle arrest in human HCT-116 cells assessed as sub-G1 phase at 0.5 uM incubated for 48 hrs by propidium iodide based flow cytometry analysis (reference value: 2.1 %); assay type: functional
[7] = test system: HCT-116; experiment: Induction of apoptosis in human HCT-116 cells assessed as increase in DNA breakdown incubated for 24 hrs by acridine orange staining based microscopic analysis; assay type: functional, cell-based; conditions: dose microM 0.5-2.5, time 24.0 hrs
Method in brief: (§2)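 HCT-116 cells were incubated at 0.5, 1.0 and 2.5 µM for 24 h and stained with acridine orange. Green fluorescence (excitation 480-490 nm), chromatin distribution and blebbing were inspected microscopically at 200× against untreated controls.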

[8] = test system: HCT-116; experiment: Induction of mitochondrial membrane potential loss in human HCT-116 cells assessed as cells with hyperpolarized mitochondria by measuring decrease in J-aggregates red fluorescence intensity at 0.5 uM incubated for 48 hrs by JC1 staining based flow cytometry analysis (reference value: 86.42 %); assay type: functional; parameters: scale not given: the % may be the effect or the level left
[9] = test system: HCT-116; experiment: Induction of apoptosis in human HCT-116 cells assessed as increase in late apoptotic cells incubated for 48 hrs by annexin-V and propidium iodide staining based flow cytometry analysis; assay type: functional, cell-based; conditions: dose microM 0.5-2.5, time 48.0 hrs
[10] = test system: HCT-116; experiment: Induction of cell cycle arrest in human HCT-116 cells assessed as S phase at 0.5 uM incubated for 48 hrs by propidium iodide based flow cytometry analysis (reference value: 7.8 %); assay type: functional
[11] = test system: HCT-116; experiment: Induction of cell cycle arrest in human HCT-116 cells assessed as G2/M phase at 1 uM incubated for 48 hrs by propidium iodide based flow cytometry analysis (reference value: 15.3 %); assay type: functional
[12] = test system: HCT-116; experiment: Induction of ROS production in human HCT-116 cells incubated for 24 hrs by DCFDA staining based fluorescence microscopic analysis; assay type: functional, cell-based; conditions: dose microM 0.5-2.5, time 24.0 hrs
Method in brief: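 For intracellular ROS, HCT-116 cells were incubated at 0.5, 1 and 2.5 µM for 24 h and stained with DCFDA. Cells were imaged by fluorescence microscopy, and DCF fluorescence was quantified at 480/535 nm excitation/emission in arbitrary units against control.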

[13] = test system: HCT-116; experiment: Induction of cell cycle arrest in human HCT-116 cells assessed as G2/M phase at 2.5 uM incubated for 48 hrs by propidium iodide based flow cytometry analysis (reference value: 15.3 %); assay type: functional
[14] = test system: HCT-116; experiment: Induction of mitochondrial membrane potential loss in human HCT-116 cells assessed as cells with hyperpolarized mitochondria by measuring decrease in J-aggregates red fluorescence intensity at 1 uM incubated for 48 hrs by JC1 staining based flow cytometry analysis (reference value: 86.42 %); assay type: functional; parameters: scale not given: the % may be the effect or the level left
[15] = test system: HCT-116; experiment: Induction of apoptosis in human HCT-116 cells assessed as necrotic cells at 0.5 uM incubated for 48 hrs by annexin-V and propidium iodide staining based flow cytometry analysis (reference value: 0.36 %); assay type: functional
[16] = test system: HCT-116; experiment: Induction of cell cycle arrest in human HCT-116 cells assessed as G0/G1 phase incubated for 48 hrs by propidium iodide based flow cytometry analysis; assay type: functional; conditions: dose microM 0.5-2.5, time 48.0 hrs
[17] = test system: HCT-116; experiment: Induction of apoptosis in human HCT-116 cells assessed as early apoptotic cells at 0.5 uM incubated for 48 hrs by annexin-V and propidium iodide staining based flow cytometry analysis (reference value: 1.87 %); assay type: functional
[18] = test system: HCT-116; experiment: Induction of apoptosis in human HCT-116 cells assessed as viable cells at 1 uM incubated for 48 hrs by annexin-V and propidium iodide staining based flow cytometry analysis (reference value: 96.29 %); assay type: functional; conditions: read-out: Activity
[19] = test system: HCT-116; experiment: Induction of apoptosis in human HCT-116 cells assessed as loose cell structure at 0.5 to 2.5 uM incubated for 48 hrs by DAPI staining based fluorescence microscopic analysis; assay type: functional; conditions: dose microM 0.5-2.5, time 48.0 hrs
Method in brief: (§3)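 Nuclear morphology was imaged by fluorescence microscopy using a DAPI filter at 200×; untreated cells served as control.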

[20] = test system: HCT-116; experiment: Induction of apoptosis in human HCT-116 cells assessed as viable cells at 0.5 uM incubated for 48 hrs by annexin-V and propidium iodide staining based flow cytometry analysis (reference value: 96.29 %); assay type: functional; conditions: read-out: Activity
[21] = test system: HCT-116; experiment: Induction of apoptosis in human HCT-116 cells assessed as early apoptotic cells at 2.5 uM incubated for 48 hrs by annexin-V and propidium iodide staining based flow cytometry analysis (reference value: 1.87 %); assay type: functional
[22] = test system: HCT-116; experiment: Induction of mitochondrial membrane potential loss in human HCT-116 cells assessed as cells with depolarized mitochondria by measuring increase in J-monomer green fluorescence intensity at 1 uM incubated for 48 hrs by JC1 staining based flow cytometry analysis (reference value: 12.53 %); assay type: functional
[23] = test system: HCT-116; experiment: Induction of apoptosis in human HCT-116 cells assessed as condensed DNA at 0.5 to 2.5 uM incubated for 48 hrs by DAPI staining based fluorescence microscopic analysis; assay type: functional, cell-based; conditions: dose microM 0.5-2.5, time 48.0 hrs; method in brief: as §3
[24] = test system: HCT-116; experiment: Induction of cell cycle arrest in human HCT-116 cells assessed as sub-G1 phase at 1 uM incubated for 48 hrs by propidium iodide based flow cytometry analysis (reference value: 2.1 %); assay type: functional
[25] = test system: HCT-116; experiment: Induction of apoptosis in human HCT-116 cells assessed as necrotic cells at 1 uM incubated for 48 hrs by annexin-V and propidium iodide staining based flow cytometry analysis (reference value: 0.36 %); assay type: functional
[26] = test system: HCT-116; experiment: Induction of mitochondrial membrane potential loss in human HCT-116 cells assessed as cells with hyperpolarized mitochondria by measuring decrease in J-aggregates red fluorescence intensity at 2.5 uM incubated for 48 hrs by JC1 staining based flow cytometry analysis (reference value: 86.42 %); assay type: functional; parameters: scale not given: the % may be the effect or the level left
[27] = test system: HCT-116; experiment: Induction of apoptosis in human HCT-116 cells assessed as early apoptotic cells at 1 uM incubated for 48 hrs by annexin-V and propidium iodide staining based flow cytometry analysis (reference value: 1.87 %); assay type: functional
[28] = test system: HCT-116; experiment: Induction of apoptosis in human HCT-116 cells assessed as membrane blebbing at 0.5 to 2.5 uM incubated for 24 hrs by acridine orange staining based microscopic analysis; assay type: functional, cell-based; conditions: dose microM 0.5-2.5, time 24.0 hrs; method in brief: as §2
[29] = test system: HCT-116; experiment: Cytotoxicity against human HCT-116 cells assessed as reduction in cell viability incubated for 48 hrs by MTT assay; assay type: functional, cell-based; conditions: HCT-116, 48 h; method in brief: as §1

## O=C(/C=C\Nc1ccc(Cl)cc1)c1nc(-c2ccc(F)cc2)n2ccccc12
[1]
  Activity: 15%
[2]
  Activity: 5.7%
[3]
  Activity: 31.5%
[4]
  IC50: 7.03 µM
[5]
  Activity: 20.68%
[6]
  Activity: 1.2%
[7]
  Activity: Dose-dependent effect
[8]
  Activity: 85.48%
[9]
  Activity: Dose-dependent effect
[10]
  Activity: 7%
[11]
  Activity: 16.4%
[12]
  Activity: Dose-dependent effect
[13]
  Activity: 15.6%
[14]
  Activity: 78.07%
[15]
  Activity: 0.68%
[16]
  Activity: Dose-dependent effect
[17]
  Activity: 6.17%
[18]
  viability at 1 µM: 85.8%
[19]
  Activity: Active
[20]
  viability at 0.5 µM: 87.5%
[21]
  Activity: 2.29%
[22]
  Activity: 20.53%
[23]
  Activity: Active
[24]
  Activity: 1.9%
[25]
  Activity: 3.49%
[26]
  Activity: 76.3%
[27]
  Activity: 3.78%
[28]
  Activity: Active
[29]
  IC50: 1.21 µM
